Laboratory results published in ChEMBL document CHEMBL3091448, “Identification of potent and selective cathepsin S inhibitors containing different central cyclic scaffolds” (J Med Chem, 2013).
Activity calls are given as the source filed them. No cut-off for these calls is given here.

Tests used:
Cathepsin S [1] = target: Cathepsin S (Mus musculus, UniProt O70370); test: Inhibition of mouse cathepsin-S using Z-Val-Val-Arg-AMC as substrate up to 20 mins by fluorescence assay
Procedure, shortened: (§1)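 Fluorogenic quenched-peptide cleavage assay. Enzymes at 1 nM in 100 mM potassium phosphate pH 6.5, 5 mM EDTA-Na, 0.001% Triton X-100 and 5 mM DTT. Enzyme was added to the compound dilutions, then 20 μM substrate started the reaction: Z-Val-Val-Arg-AMC, or Z-Leu-Arg-AMC for CatK. Fluorescence (ex 360/em 465 nm) was read over 20 min. IC50 is the mean of ≥2 independent experiments.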

Procathepsin L = Procathepsin L (Homo sapiens, UniProt P07711); test: Inhibition of human cathepsin-L using Z-Val-Val-Arg-AMC as substrate up to 20 mins by fluorescence assay; procedure, shortened: as §1
Procathepsin L, sequence (P07711 whole entry): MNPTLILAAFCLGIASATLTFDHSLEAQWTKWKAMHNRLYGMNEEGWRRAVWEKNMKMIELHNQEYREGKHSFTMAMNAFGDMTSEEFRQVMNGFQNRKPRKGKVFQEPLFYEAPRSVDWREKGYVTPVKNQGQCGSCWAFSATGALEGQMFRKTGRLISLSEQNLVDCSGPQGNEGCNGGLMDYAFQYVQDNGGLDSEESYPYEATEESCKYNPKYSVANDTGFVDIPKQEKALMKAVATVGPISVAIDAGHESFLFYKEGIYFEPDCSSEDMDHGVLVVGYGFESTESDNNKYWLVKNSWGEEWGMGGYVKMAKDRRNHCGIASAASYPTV

Cathepsin B = Cathepsin B (Homo sapiens, UniProt P07858); test: Inhibition of human cathepsin-B using Z-Val-Val-Arg-AMC as substrate up to 20 mins by fluorescence assay; procedure, shortened: as §1
Cathepsin S [2] = target: Cathepsin S (Homo sapiens, UniProt P25774); test: Inhibition of human cathepsin-S using Z-Val-Val-Arg-AMC as substrate up to 20 mins by fluorescence assay; procedure, shortened: as §1
Cathepsin S (Homo sapiens, UniProt P25774), sequence (P25774 whole entry): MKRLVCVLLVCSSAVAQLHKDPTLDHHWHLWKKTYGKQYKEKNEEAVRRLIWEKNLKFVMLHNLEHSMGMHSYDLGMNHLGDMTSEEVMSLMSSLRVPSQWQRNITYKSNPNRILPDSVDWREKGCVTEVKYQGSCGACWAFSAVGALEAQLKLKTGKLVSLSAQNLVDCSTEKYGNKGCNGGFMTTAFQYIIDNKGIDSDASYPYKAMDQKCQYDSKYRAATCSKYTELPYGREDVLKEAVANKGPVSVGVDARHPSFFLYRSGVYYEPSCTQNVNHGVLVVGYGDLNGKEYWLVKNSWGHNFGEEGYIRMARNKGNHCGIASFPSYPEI

Cathepsin K = target: T1, Cathepsin K (Homo sapiens, UniProt P43235); test: Inhibition of human cathepsin-K using Z-Leu-Arg-AMC as substrate up to 20 mins by fluorescence assay; procedure, shortened: as §1
T1 sequence (P43235 whole entry): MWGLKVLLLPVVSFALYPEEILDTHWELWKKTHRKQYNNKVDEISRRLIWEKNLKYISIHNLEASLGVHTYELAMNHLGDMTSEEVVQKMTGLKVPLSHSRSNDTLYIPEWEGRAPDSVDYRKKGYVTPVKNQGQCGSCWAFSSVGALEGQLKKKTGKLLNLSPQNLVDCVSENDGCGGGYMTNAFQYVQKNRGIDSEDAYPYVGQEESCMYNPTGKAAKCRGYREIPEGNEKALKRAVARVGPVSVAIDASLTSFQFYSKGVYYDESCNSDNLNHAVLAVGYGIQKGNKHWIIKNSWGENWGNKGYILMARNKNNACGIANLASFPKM

A20 = test: Inhibition of ovalbumin-induced antigen presentation in mouse A20 cells treated 1 hr before ovalbumin addition incubated for 16 hrs followed by co-cultured with DO10.10 T-cell hybridoma cells for 24 hrs assessed as IL-2 production by luminex single-bead analysis; type: functional, cell-based
Procedure, shortened: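 A20 cells were seeded at 3 × 10⁵/mL and preincubated with compound for 1 h. Ovalbumin was then added (5 mg/mL final) for 16 h. Cells were washed three times with PBS, then DO10.10 T-cell hybridoma cells (2 × 10⁵/mL) were added. After 24 h, IL-2 was quantified by Luminex single-bead assay using two anti-IL-2 antibodies. IC50 is the mean of ≥2 independent experiments.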

[3] = Drug degradation in NMRI mouse plasma at 1000 ng/mL after 4 hrs; type: ADME, cell-free; details: read-out: Drug degradation
Procedure, shortened: (§2)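 Heparinized pooled NMRI mouse plasma was spiked with compound at 1000 ng/mL and incubated at 37 °C in an orbital shaker. Aliquots (n = 3 per time point) were taken at 2 min, 1 h and 4 h and analysed by LC−MS/MS.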

Plasma = test: Metabolic stability in human plasma assessed as compound remaining at 1000 ng/mL after 5 hrs; type: ADME, cell-free
[4] = Half life in C57Bl/6 mouse at 9 mg/kg, po; type: ADME, organism-based; design: dose 9 mg/kg, route oral; details: in vivo
Procedure, shortened: (§3)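 Male C57Bl/6 mice, 8 weeks old, 24−29 g. Dosing was by oral gavage at 9 mg/kg as an aqueous microsuspension in gelatin/NaCl (7.5%/0.62%), or by iv bolus at 2 mg/kg in aqueous NaCl/30% 1-methyl-2-pyrrolidone. Terminal blood (n = 2 per time point) was collected into EDTA tubes and spun at 4 °C to obtain plasma. Plasma levels were measured by LC−MS/MS after acetonitrile precipitation. Values are the mean of two experiments.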

[5] = Half life in C57Bl/6 mouse at 2 mg/kg, iv; type: ADME, organism-based; design: dose 2 mg/kg, route intravenous; details: in vivo; procedure, shortened: as §3
[6] = Volume of distribution at steady state in C57Bl/6 mouse at 2 mg/kg, iv and 9 mg/kg, po; type: ADME, organism-based; details: in vivo, read-out: Vdss; procedure, shortened: as §3
Mus musculus [7] = test: Dose normalized AUC in C57Bl/6 mouse at 2 mg/kg, iv; type: ADME, organism-based; design: dose 2 mg/kg, route intravenous; details: in vivo; procedure, shortened: as §3
Mus musculus [8] = test: Dose normalized AUC in C57Bl/6 mouse at 9 mg/kg, po; type: ADME, organism-based; design: dose 9 mg/kg, route oral; details: in vivo; procedure, shortened: as §3
Mus musculus [9] = test: Reduction of ovalbumin-induced IL-2 production in DO10.11 transgenic BALB/c mouse at 50 mg/kg, po administered 30 mins before ovalbumin challenge measured after 4 hrs by luminex single-bead analysis; type: functional, organism-based; design: dose 50 mg/kg
Procedure, shortened: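 DO10.11 BALB/c mice carrying a transgenic ovalbumin-peptide TCR were dosed orally with compound, then challenged iv with 1.0 mg low-endotoxin ovalbumin. Plasma IL-2 was measured at 4 h by Luminex bead assay using two anti-IL-2 antibodies. Groups had n = 8, and reduction was expressed versus the ovalbumin challenge group (ANOVA with Dunnett test).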

[10] = Metabolic stability in NMRI mouse plasma assessed as compound remaining at 1000 ng/mL after 4 hrs; type: ADME, cell-free; details: read-out: Stability; procedure, shortened: as §2
[11] = Plasma concentration in DO10.11 transgenic BALB/c mouse at 50 mg/kg, po administered 30 mins before ovalbumin challenge measured after 4 hrs; type: ADME, organism-based; design: dose 50 mg/kg, route oral
[12] = Clearance in C57Bl/6 mouse at 2 mg/kg, iv and 9 mg/kg, po; type: ADME, organism-based; details: in vivo; procedure, shortened: as §3
[13] = Oral bioavailability in C57Bl/6 mouse at 9 mg/kg; type: ADME, organism-based; details: in vivo; procedure, shortened: as §3

Cathepsin S (Mus musculus, UniProt O70370), sequence (O70370 whole entry): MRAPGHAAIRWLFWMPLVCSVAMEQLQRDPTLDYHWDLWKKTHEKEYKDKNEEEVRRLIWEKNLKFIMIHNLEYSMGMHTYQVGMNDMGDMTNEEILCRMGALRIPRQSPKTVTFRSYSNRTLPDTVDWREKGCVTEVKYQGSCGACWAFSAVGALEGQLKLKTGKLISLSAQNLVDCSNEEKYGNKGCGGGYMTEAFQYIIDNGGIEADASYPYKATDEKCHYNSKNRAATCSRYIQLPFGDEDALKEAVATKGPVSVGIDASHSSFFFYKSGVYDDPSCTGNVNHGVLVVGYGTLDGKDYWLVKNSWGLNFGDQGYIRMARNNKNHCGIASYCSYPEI

IC50 (Cathepsin S [1])	IC50 (Procathepsin L)	IC50 (Cathepsin B)	IC50 (Cathepsin S [2])	IC50 (Cathepsin K)	IC50 (A20)	metabolised at 4 h, 1000 ng/mL [3]	Stability (Plasma)	half-life [4]	half-life [5]	Vd [6]	AUC/dose (Mus musculus [7])	AUC/dose (Mus musculus [8])	remaining at 4 h, 1000 ng/mL [10]	concentration at 4 h [11]	clearance [12]	bioavailability [13]	SMILES	Activity (Mus musculus [9])
1 nM	6800 nM	35200 nM	0.8 nM	> 25000 nM	15 nM	> 90%	–	–	–	–	–	–	–	–	–	–	N#CC1(NC(=O)[C@@H]2C[C@@H](S(=O)(=O)c3ccccc3Cl)CN2C(=O)c2ccccc2)CC1	–
6 nM	> 25000 nM	> 25000 nM	2 nM	> 25000 nM	58 nM	–	Stable	0.9 h	1.1 h	0.13 L/kg	10400 ng·h/mL	7200 ng·h/mL	51%	2050 ng/mL	1.6 mL/min/kg	69%	N#CC1(NC(=O)[C@@H]2C[C@@H](S(=O)(=O)c3ccccc3C(F)(F)F)CN2)CC1	inactive
